The text below walks through data of ChEMBL document CHEMBL1127511, “Synthesis and antitumor activity of a series of [2-substituted-4,5-bis(aminomethyl)-1,3-dioxolane]platinum(II) complexes” (J Med Chem, 1994).

“And” between values parts separate entries of the source, which are not always exact repeats. Equal entries are not always repeated.

One assay deals with PC-9. Put plainly: Cytotoxicity activity against human non-small cell lung adenocarcinoma cell lines PC-9 by using MTT assay. In kind it is functional, cell-based. For orientation: Tetrazolium assays rely on reduction of a dye to a coloured formazan, in cell work by metabolically active cells.
For another assay, the system named is SNU1. Put plainly: In vitro cytotoxicity activity against human stomach cancer cell lines SNU-1. The format is functional, cell-based. In short, it runs like this: (§1)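 Human stomach cancer lines in RPMI-1640 with 10% heat-inactivated FCS and penicillin/streptomycin, 37 °C, 5% CO2, seeded to stay in exponential growth. Compound added as 0.1–100.0 μg/mL solutions (stock, diluted 1:10 in well), triplicate, 4 days. MTT for 4 h, formazan dissolved in DMSO or acidified 2-propanol, read at 540 nm. IC50 from OD relative to control by probit analysis, ≥3 experiments.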

The test system of a further assay is PC-14. The assay can be described thus: Cytotoxicity activity against human non-small cell lung adenocarcinoma cell lines PC-14 by using MTT assay. The format is functional, cell-based.
Another assay has as its system SNU-5. Put plainly: In vitro cytotoxicity activity against human stomach cancer cell lines SNU-5. In kind it is functional, cell-based. In short, it runs like this:
as §1

The next assay relates to NCI-N87. The assay can be described thus: In vitro cytotoxicity activity against human stomach cancer cell lines NCI-N87. The format is functional, cell-based. In short, it runs like this:
as §1

For the next assay, the system named is SNU-16. Put plainly: In vitro cytotoxicity activity against human stomach cancer cell lines SNU-16. In kind it is functional, cell-based. In short, it runs like this:
as §1

For assay [1], the system named is KATO III stomach cancer cell line. Put plainly: Cytotoxicity activity against human stomach adenocarcinoma cell lines KATO-III by using MTT assay. The format is functional, cell-based. In short, it runs like this:
as §1

In a further assay the test system is MKN-45. The assay can be described thus: Cytotoxicity activity against human stomach adenocarcinoma cell lines MKN-45by using MTT assay. The format is functional, cell-based. In short, it runs like this:
as §1

The subject of assay [2] is Mus musculus. The assay can be described thus: The serum levels of creatinine in mice after a single intraperitoneal at dose 150 mg/kg on day 4. In kind it is functional, organism-based. The arrangement: dose 150 mg/kg. In short, it runs like this: (§2)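 Male ICR mice, single ip dose on day 0 in 0.5% carboxymethylcellulose sodium in water, six per group. Blood drawn from the posterior vena cava under anesthesia on days 1, 4, 8. Serum obtained by centrifugation (1500g, 10 min) and run on a biochemistry analyzer. Values are mean ± SE.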

The species entered for assay [3] is Mus musculus. The assay can be described thus: Number of cures/number of animals tested; out of 7 mouse. The format is functional, organism-based. In short, it runs like this: (§3)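 L1210-bearing BDF1 mice (1 × 10^6 cells ip, day 0), seven per dose group, treated ip on days 1, 5 and 9. Toxic deaths counted per group. Cures are animals without gross evidence of tumor on day 50, when experiments ended.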

The subject of assay [4] is L1210. The assay can be described thus: Antitumor activity against L1210 Leukemia cells in mice at 25 mg/kg. In kind it is functional, organism-based. The arrangement: dose 25 mg/kg. The settings on record: Mus musculus. The procedure, abridged: (§4)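 BDF1 male mice inoculated ip on day 0 with 1 × 10^6 viable (trypan blue-excluding) L1210 cells, or cisplatin-resistant L1210 cells, maintained by serial ip passage in DBA/2 mice. The resistant line came from continuous exposure to rising cisplatin and was passaged in DBA/2 mice given cisplatin 5 mg/kg ip on days 1 and 5. Drug ip on days 1, 5, 9; seven mice per dose; end day 50; %T/C from mean survival time.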

Assay [5] has as its system Mus musculus. Put plainly: The serum levels of blood urea nitrogen in mice after a single intraperitoneal at dose 150 mg/kg on day1. In kind it is functional, organism-based. More on the design: dose 150 mg/kg. The procedure, abridged:
as §2

For assay [6], the system named is L1210. The assay can be described thus: Antitumor activity against L1210 Leukemia cells in mice at 12.5 mg/kg. The format is functional, organism-based. More on the design: dose 12.5 mg/kg. The settings on record: Mus musculus. In short, it runs like this:
as §4

For assay [7], the system named is Mus musculus. The assay can be described thus: The serum levels of creatinine in mice after a single intraperitoneal at dose 150 mg/kg on day 8. More on the design: dose 150 mg/kg. The format is functional, organism-based. The procedure, abridged:
as §2

Assay [8] is described as follows: Number of deaths/number of animals tested; out of 7 mouse. In kind it is functional. The procedure, abridged: as §3
Assay [9] deals with Mus musculus. Put plainly: The serum levels of creatinine in mice after a single intraperitoneal at dose 150 mg/kg on day1. More on the design: dose 150 mg/kg. In kind it is functional, organism-based. The procedure, abridged:
as §2

For assay [10], the system named is L1210. The assay can be described thus: Antitumor activity against Cisplatin-Resistant L1210 Leukemia cells in mice at their respective dose at 100 mg/kg, ip, days. The format is functional, organism-based. The settings on record: Mus musculus. More on the design: dose 100 mg/kg. The procedure, abridged: as §4
For assay [11], the system named is L1210. The assay can be described thus: Antitumor activity against L1210 Leukemia cells in mice at 6.25 mg/kg. In kind it is functional, organism-based. The arrangement: dose 6.25 mg/kg. The settings on record: Mus musculus. In short, it runs like this: as §4
In assay [12] the test system is L1210. Put plainly: Antitumor activity against L1210 Leukemia cells in mice at 50 mg/kg. The arrangement: dose 50 mg/kg. In kind it is functional, organism-based. The settings on record: Mus musculus. The procedure, abridged:
as §4

Assay [13] has as its system Mus musculus. Put plainly: The serum levels of blood urea nitrogen in mice after a single intraperitoneal at dose 150 mg/kg on day 8. The format is functional, organism-based. More on the design: dose 150 mg/kg. In short, it runs like this: as §2
Assay [14] concerns Mus musculus. The assay can be described thus: The serum levels of blood urea nitrogen in mice after a single intraperitoneal at dose 150 mg/kg on day 4. In kind it is functional, organism-based. The arrangement: dose 150 mg/kg. In short, it runs like this: as §2
Assay [15] has as its system L1210. The assay can be described thus: Antitumor activity against Cisplatin-Resistant L1210 Leukemia cells in mice at their respective dose at 50 mg/kg, ip, days. In kind it is functional, organism-based. The arrangement: dose 50 mg/kg. The settings on record: Mus musculus. In short, it runs like this:
as §4

Assay [16] relates to L1210. The assay can be described thus: Antitumor activity against Cisplatin-Resistant L1210 Leukemia cells in mice at their respective dose at 25 mg/kg, ip, days. The arrangement: dose 25 mg/kg. The format is functional, organism-based. The settings on record: Mus musculus. The procedure, abridged:
as §4

The species entered for assay [17] is Mus musculus. The assay can be described thus: Number of toxic deaths/number of animals tested. In kind it is functional, organism-based. The procedure, abridged: as §3
For assay [18], the system named is L1210. Put plainly: Antitumor activity against L1210 (murine leukemia) cells in mice at 100 mg/kg i.p. The format is functional, organism-based. More on the design: dose 100 mg/kg. The settings on record: Mus musculus. The procedure, abridged:
as §4

Assay [19] relates to L1210. The assay can be described thus: Antitumor activity against Cisplatin-Resistant L1210 Leukemia cells in mice at their respective dose at 3.1 mg/kg, ip, days. The format is functional, organism-based. More on the design: dose 3.1 mg/kg. The settings on record: Mus musculus. In short, it runs like this:
as §4

The test system of assay [20] is Mus musculus. The assay can be described thus: The serum levels of creatinine in mice after a single intraperitoneal at dose 6.0 mg/kg on day1. In kind it is functional, organism-based. The arrangement: dose 6 mg/kg. The procedure, abridged: as §2
The test system of assay [21] is Mus musculus. Put plainly: The serum levels of creatinine in mice after a single intraperitoneal at dose 6.0 mg/kg on day 4. The format is functional, organism-based. More on the design: dose 6 mg/kg. In short, it runs like this: as §2
In assay [22] the test system is Mus musculus. Put plainly: The serum levels of creatinine in mice after a single intraperitoneal at dose 6.0 mg/kg on day 8. The format is functional, organism-based. More on the design: dose 6 mg/kg. The procedure, abridged:
as §2

For assay [23], the system named is Mus musculus. The assay can be described thus: The serum levels of blood urea nitrogen in mice after a single intraperitoneal at dose 6.0 mg/kg on day1. The arrangement: dose 6 mg/kg. In kind it is functional, organism-based. The procedure, abridged:
as §2

Assay [24] deals with Mus musculus. The assay can be described thus: The serum levels of blood urea nitrogen in mice after a single intraperitoneal at dose 6.0 mg/kg on day 4. In kind it is functional, organism-based. More on the design: dose 6 mg/kg. In short, it runs like this: as §2
Assay [25] relates to Mus musculus. Put plainly: The serum levels of blood urea nitrogen in mice after a single intraperitoneal at dose 6.0 mg/kg on day 8. In kind it is functional, organism-based. More on the design: dose 6 mg/kg. In short, it runs like this:
as §2

The subject of assay [26] is L1210. The assay can be described thus: Antitumor activity against Cisplatin-Resistant L1210 Leukemia cells in mice at their respective dose at 1.5 mg/kg, ip, days. In kind it is functional, organism-based. More on the design: dose 1.5 mg/kg. The settings on record: Mus musculus. In short, it runs like this: as §4
The test system of assay [27] is Mus musculus. Put plainly: Antitumor activity against L1210 Leukemia cells in mice at their respective dose at 1.5 mg/kg, ip, days. The format is functional, organism-based. The arrangement: dose 1.5 mg/kg. The settings on record: Leukemia cell. In short, it runs like this:
as §4

Assay [28] deals with Mus musculus. The assay can be described thus: Antitumor activity against L1210 Leukemia cells in mice at their respective dose at 3.1 mg/kg, ip, days. The format is functional, organism-based. More on the design: dose 3.1 mg/kg. The settings on record: Leukemia cell. In short, it runs like this: as §4

On to CARBOPLATIN [listing 1 of 2 here], for which the IC50 was found to be 19 µg/mL with PC-9; 37.78 µg/mL in the assay with SNU1; 5.8 µg/mL in the assay on PC-14; 10.75 µg/mL with SNU-5; 153.38 µg/mL in the assay with NCI-N87; 34.02 µg/mL with SNU-16. The IC50 came out at 10.5 µg/mL in assay [1] and 6.4 µg/mL in the assay with MKN-45.

Consider CARBOPLATIN [listing 2 of 2 here], for which the Creatinine in the assay on Mus musculus [2] amounted to 0.19 mg 100ml-1; with Mus musculus [7] it was 0.31 mg 100ml-1; in the assay with Mus musculus [9] it was 0.25 mg 100ml-1. Further, the Ratio is 1 and 2 in the assay filed under Mus musculus [3]; 2 in [8]; 1 in the assay filed under Mus musculus [17]. The T/C turned out to be 148% in the assay on L1210 [4]; 125% in the assay on L1210 [6]; 81% in the assay with L1210 [10]; 107% in the assay with L1210 [11]; 196% with L1210 [12]; 132% with L1210 [15]. The results for the T/C with L1210 [16] and in the assay with L1210 [18] were 98% and 197%, respectively. Moreover, the BUN with Mus musculus [5] worked out at 24.4 mg 100ml-1; in the assay on Mus musculus [13], 28.6 mg 100ml-1; in the assay on Mus musculus [14] it was 21.1 mg 100ml-1.

CISPLATIN [listing 1 of 2 here]: the IC50 in the assay on PC-9 is 1.03 µg/mL; in the assay with SNU1 it was 2.9 µg/mL; with PC-14, 0.77 µg/mL; in the assay on SNU-5 it was 1.29 µg/mL; in the assay with NCI-N87, 13.73 µg/mL; in the assay on SNU-16, 2.83 µg/mL. The IC50 in [1] came to 0.83 µg/mL; in the assay on MKN-45, 0.51 µg/mL.

CISPLATIN [listing 2 of 2 here]: the T/C in the assay with L1210 [19] is 109%; with L1210 [26], 86%; in the assay on Mus musculus [27], 142%; in the assay with L1210 [11] it was 82%; with Mus musculus [28], 167%. Moreover, the Creatinine with Mus musculus [20] turned out to be 0.26 mg 100ml-1; in the assay on Mus musculus [21], 0.28 mg 100ml-1; in the assay with Mus musculus [22], 0.4 mg 100ml-1. In addition, the BUN with Mus musculus [23] is 24.8 mg 100ml-1; with Mus musculus [24], 43.1 mg 100ml-1; with Mus musculus [25], 32.5 mg 100ml-1. The Ratio in the assay listed under Mus musculus [17] was 5 and 2.

A word on the IC50: it is the concentration that gives 50% inhibition. A lower IC50 goes with inhibition by little substance. A word on the T/C: it is the result in the treated group divided by that in the control group, in per cent.
